Source: ChEMBL document CHEMBL1127626, “Synthesis and molecular modeling of 1-phenyl-1,2,3,4-tetrahydroisoquinolines and related 5,6,8,9-tetrahydro-13bH-dibenzo[a,h]quinolizines as D1 dopamine antagonists” (J Med Chem, 1994)
pKi: −log10 of the molar value. Values joined by “and” are separate entries in the source; they are usually repeats but may differ in a detail not shown here. Equal entries are not always repeated.

Key:
[1] = target: T1, D(1A) dopamine receptor (Rattus norvegicus, UniProt P18901); experiment: Binding affinity against dopamine receptor D1
T1 sequence (P18901 whole entry): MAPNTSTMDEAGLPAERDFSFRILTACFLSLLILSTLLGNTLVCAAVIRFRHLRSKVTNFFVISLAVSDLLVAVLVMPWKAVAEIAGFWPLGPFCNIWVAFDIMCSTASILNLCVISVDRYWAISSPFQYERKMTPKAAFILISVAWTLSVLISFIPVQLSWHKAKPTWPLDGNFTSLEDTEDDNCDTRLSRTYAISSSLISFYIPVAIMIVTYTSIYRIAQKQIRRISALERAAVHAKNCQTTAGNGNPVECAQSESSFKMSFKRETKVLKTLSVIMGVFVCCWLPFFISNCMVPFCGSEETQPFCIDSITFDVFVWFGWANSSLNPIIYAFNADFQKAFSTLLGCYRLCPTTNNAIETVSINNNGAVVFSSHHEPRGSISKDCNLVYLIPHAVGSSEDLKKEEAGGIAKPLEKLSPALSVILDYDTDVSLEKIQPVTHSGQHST

[2] = target: T1, D(1A) dopamine receptor; experiment: Binding affinity towards dopamine receptor D1 using [3H]SCH-23390 was determined in rat striatal membranes; format: cell membranes, Striatum, Membrane
[3] = target: T2, D(2) dopamine receptor (Rattus norvegicus, UniProt P61169); experiment: Binding affinity towards dopamine […] receptor using [3H]spiperone was determined in rat striatal membranes; format: cell membranes, Striatum, Membrane
T2 sequence (P61169 whole entry): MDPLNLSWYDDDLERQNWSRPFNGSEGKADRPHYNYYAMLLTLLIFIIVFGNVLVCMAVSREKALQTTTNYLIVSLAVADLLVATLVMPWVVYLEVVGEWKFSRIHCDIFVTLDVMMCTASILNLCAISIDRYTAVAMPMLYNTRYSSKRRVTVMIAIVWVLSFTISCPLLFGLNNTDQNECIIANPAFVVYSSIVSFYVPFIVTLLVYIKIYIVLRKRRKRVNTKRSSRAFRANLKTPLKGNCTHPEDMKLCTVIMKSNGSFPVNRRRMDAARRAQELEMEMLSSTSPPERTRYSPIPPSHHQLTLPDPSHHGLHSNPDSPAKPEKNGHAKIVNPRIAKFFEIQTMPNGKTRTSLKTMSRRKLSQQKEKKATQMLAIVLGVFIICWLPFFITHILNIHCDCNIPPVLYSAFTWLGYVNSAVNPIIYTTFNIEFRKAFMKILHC

[4] = target: Dopamine receptors; D1 & D2 (Rattus norvegicus) (UniProt P18901+P61169); experiment: Selectivity for D1 receptor was determined as the ratio of Ki (D2) to that of Ki (D1); format: protein assay
How it was run: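 D2 used 0.02 nM [3H]spiperone with 50 nM ketanserin; D1 used 0.25 nM [3H]SCH23390. IC50 from Hill plot linear regression, converted to Ki via Cheng-Prusoff.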

[5] = target: T2, D(2) dopamine receptor; experiment: Binding affinity against dopamine (D2) receptor
How it was run: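 Competition with 0.02 nM [3H]spiperone plus 50 nM ketanserin to mask 5-HT2 sites; chlorpromazine defines nonspecific. 37 °C 15 min, glass-fiber filtration. IC50 from Hill plot linear regression, Ki by Cheng-Prusoff; mean ± SEM.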

Compound | pKi [1] | pKi [2] | pKi [3] | Ratio [4] | pKi [5] | Log Ki [1]
CN1Cc2ccccc2C2c3cc(O)c(Br)cc3CCC21 (racemic) | 6.85 | 6.86 | < 5.52 |  |  | 
Oc1cc2c(cc1Cl)CCN1CCc3ccccc3C21 (racemic) | 6.38 | 6.08 | < 5.30 |  |  | 
CN1CCc2cc(Cl)c(O)cc2C1Cc1ccccc1 (racemic) |  |  |  | 5.39 |  | 
CN1CCc2cc(Cl)c(O)cc2[C@H]1c1ccccc1 | 8.18 |  |  | 43.4 | 4.71 | 
CN1CCc2cc(Cl)c(O)cc2[C@@H]1c1ccccc1 | 8.04 |  |  | 206 |  | -8.04
Oc1cc2c(cc1Cl)CCNC2c1ccccc1 (racemic) | 6.85 | 6.13 |  | 35.4 | 5.43 | 
CN1CCc2cc(O)c(O)cc2C1c1ccccc1 (racemic) | 6.73 | 6.43 | 6.54 | 1.27 | 6.53 | 
Oc1cc2c(cc1Cl)CNCC2c1ccccc1 (racemic) | 6.55 |  |  | 6.4 |  | 
CN1CCc2ccc(O)cc2C1c1ccccc1 (racemic) | < 5.00 | < 5.30 | < 5.30 |  |  | 
CN1CCc2cc(Br)c(O)cc2[C@H]1c1ccccc1 | 8.08 | < 5.30 | < 5.30 |  |  | 
CN1CCc2cc(O)ccc2[C@H]1c1ccccc1 | < 5.00 | < 5.30 | < 5.30 |  |  | 
CN1CCc2cc(Br)c(O)cc2[C@@H]1c1ccccc1 | 8.08 | 8.08 | 5.89 | 157 | 5.88 | 
CN1Cc2cc(Cl)c(O)cc2C(c2ccccc2)C1 (racemic) | 6.75 and 7.06 |  |  | 3 |  | 
CCCN1CCc2cc(Cl)c(O)cc2C1c1ccccc1 (racemic) | 6.75 | 6.75 |  | 10.6 | 5.72 | 
Oc1cc2c(cc1O)C1c3ccccc3CCN1CC2 (racemic) | 5.86 | 5.57 | < 5.30 |  |  | 
